The list is not random: actives were taken first. Their share in the collection is about 2.3%.
TRPC4 inh = inhibitors of mouse TRPC4 channel; Q9QUQ5; HEK293 TRPC4beta/mu-opioid, DAMGO-evoked Fluo4 calcium flux; hits give low values; B-score at 10 µM; actives 0.39% (n = 300,000); AID 2247;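 active = B-score over 3 SD under the library average, no early fluorescence shift, positive overall ratio signal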
Target sequence (Q9QUQ5 whole entry, looked up): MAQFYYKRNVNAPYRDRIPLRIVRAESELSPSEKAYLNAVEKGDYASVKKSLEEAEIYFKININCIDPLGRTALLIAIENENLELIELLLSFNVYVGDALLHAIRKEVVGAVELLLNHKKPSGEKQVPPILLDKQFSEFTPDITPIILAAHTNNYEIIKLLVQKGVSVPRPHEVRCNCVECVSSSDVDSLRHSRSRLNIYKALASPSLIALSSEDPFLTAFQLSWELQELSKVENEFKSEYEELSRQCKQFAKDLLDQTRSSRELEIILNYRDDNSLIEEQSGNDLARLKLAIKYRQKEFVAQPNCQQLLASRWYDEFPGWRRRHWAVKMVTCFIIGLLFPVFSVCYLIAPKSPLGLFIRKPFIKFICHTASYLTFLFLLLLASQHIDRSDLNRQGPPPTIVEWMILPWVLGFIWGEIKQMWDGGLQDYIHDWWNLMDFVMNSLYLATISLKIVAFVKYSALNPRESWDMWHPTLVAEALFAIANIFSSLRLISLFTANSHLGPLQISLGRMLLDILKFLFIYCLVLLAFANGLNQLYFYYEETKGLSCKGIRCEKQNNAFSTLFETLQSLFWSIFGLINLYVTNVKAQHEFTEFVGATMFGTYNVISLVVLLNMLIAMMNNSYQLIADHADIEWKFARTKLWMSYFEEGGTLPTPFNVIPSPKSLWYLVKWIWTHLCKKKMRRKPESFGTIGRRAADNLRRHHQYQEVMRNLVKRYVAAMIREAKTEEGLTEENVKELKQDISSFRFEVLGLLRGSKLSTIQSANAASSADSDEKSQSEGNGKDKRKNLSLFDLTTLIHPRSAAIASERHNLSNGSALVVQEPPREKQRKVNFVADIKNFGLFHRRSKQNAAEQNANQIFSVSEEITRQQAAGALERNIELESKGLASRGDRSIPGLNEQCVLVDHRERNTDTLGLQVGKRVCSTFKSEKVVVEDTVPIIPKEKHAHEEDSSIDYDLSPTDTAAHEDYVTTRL
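Signal: kinetic Fluo4 fluorescence imaging of calcium influx. Material: stable TRPC4beta/mu-opioid receptor HEK293 cells. Probe or stimulus: DAMGO in two steps, submaximal then maximal.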
TRPC6 activator = activators of mouse TRPC6 channel | B-score at 10 µM | AID 2550 | Q61143 | HEK293-TRPC6 membrane potential dye fluorescence; hits give high values | actives 0.13% (n = 310,000);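 active = B-score of the integrated fluorescence ratio above library mean plus 3 SD, and starting fluorescence ratio within library mean plus 5 SD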;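 also: higher score means more depolarization so channel activation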
TRPC4 agonist = TRPC4 (mouse) channel activation. HEK293 TRPC4beta/mu-opioid, Fluo4 calcium fluorescence; hits give high values. B-score at 10 µM. actives 0.49% (n = 310,000). AID 2237;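 active = B-score above 5 SD of library B-scores, and initial fluorescence ratio not above library mean plus 5 SD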;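 also: positive B-score marks a calcium rise read as TRPC4 activation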
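system = HEK293 cells stably co-expressing mouse TRPC4beta and mu-opioid receptor | schedule = Fluo4 dye loading 45 min at room temperature, 110 s recording | measure = B-scored integrated calcium fluorescence ratio | signal = Fluo4 calcium-sensitive dye fluorescence, kinetic, 1 Hz baseline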
TRPC6 inh = blocks the mouse TRPC6 cation channel | Q61143 | HEK293-TRPC6, membrane potential dye, ACh-evoked depolarization; hits give low values | B-score at 10 µM | actives 1.1% (n = 310,000);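 active = B-score under library mean minus 3 SD, initial fluorescence not abnormally high, positive integrated signal ratio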;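 also: B-score derived from integrated fluorescence ratio over the kinetic read; more negative B-score means stronger inhibition of depolarization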
TRPC4 PAM = allosterically enhances the mouse TRPC4 cation channel; actives 0.42% (n = 310,000); Q9QUQ5; B-score at 10 µM; AID 2227; HEK293 TRPC4beta/mu-opioid, DAMGO EC20, Fluo-4 Ca2+ flux; hits give high values;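 active = B-score of calcium response area above 5 SD of library B-scores, with initial fluorescence ratio within 5 SD of library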;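 also: B-score of integrated fluorescence ratio over time as area under calcium response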
TRPC4 sel inh 2 = second check of whether TRPC6 inhibitors also affect mouse TRPC4. shares compounds with TRPC6 inh. actives 42% (n = 920). inhibition, % at 10 µM. AID 2776. HEK293 TRPC4/MOR, membrane potential dye fluorescence; channel activated by saturating DAMGO dose;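 active = compounds whose fluorescence signal differed from control wells by over 3 SD, either direction, in both duplicate plates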
TRPC4 spec = mouse TRPC4 off-target activity of TRPC6 inhibitors. activity change, negative = inhibition, % at 10 µM. HEK293 TRPC4/mu-opioid, membrane potential fluorescence. actives 61% (n = 920). shares compounds with TRPC6 inh;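 active = rise or fall in signal beyond 3 SD of buffer-only wells in both replicate plates, either sign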;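 also: integrated kinetic ratio of fluorescence range over baseline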
HEK293 MPD ctr 2-1 = second counter-screen for TRPC6 inhibitors: parental HEK293 cells; signal change vs control, % at 10 µM; actives 31% (n = 920); shares compounds with TRPC6 inh; parental HEK293 membrane potential dye fluorescence; maximal acetylcholine challenge after compound addition;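 active = membrane potential signal moving either way by over 3 SD of the maximum-effect control, in both duplicate plates, meaning non-specific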
HEK293 MPD ctr-1 = counter-screen for TRPC6 inhibitors: effect in parental HEK293 cells; parental HEK293 membrane potential dye fluorescence; membrane potential signal change, % at 10 µM; actives 60% (n = 920); shares compounds with TRPC6 inh;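 active = membrane potential signal shifting up or down by more than 3 SD of buffer-only wells, on both duplicate plates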
HEK293 MPD ctr-2 = checks TRPC6 modulator effects in parental HEK293 cells | shares compounds with TRPC6 inh | membrane potential dye fluorescence | membrane potential signal change, % at 10 µM | actives 51% (n = 2,400);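 active = membrane potential signal moves up or down beyond 5 SD from buffer-only wells, on both duplicate plates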
HEK293 MPD ctr 2-2 = second check of TRPC6 modulator effects in parental HEK293 cells | shares compounds with TRPC6 inh | membrane potential dye fluorescence; after compound, maximal acetylcholine stimulation | inhibition, % at 10 µM | actives 14% (n = 2,400) | AID 488926;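 active = membrane potential signal drops by more than 5 SD from the mean control signal, in both duplicate plates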;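 also: plate controls were acetylcholine ECmax control wells for no effect and buffer only wells for full effect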
TRPC4/MOR mod = mouse TRPC4 off-target activity of TRPC6 modulators; shares compounds with TRPC6 inh; HEK293 TRPC4/mu-opioid, membrane potential fluorescence; percent change from control (negative = decrease, positive = increase), % at 10 µM; actives 69% (n = 2,400); AID 488927;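 active = membrane potential signal moved up or down beyond 5 SD of buffer control wells, in both duplicate plates, actives on both sides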;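 also: plate controls were assay buffer wells for no effect and DAMGO maximal-effect wells for full effect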
TRPC4 ctr inh 2 = mouse TRPC4 off-target activity of TRPC6 modulators, second screen. shares compounds with TRPC6 inh. HEK293 TRPC4/mu-opioid, membrane potential dye fluorescence; stimulated with maximal-effect DAMGO. inhibition, % at 10 µM. actives 55% (n = 2,400). AID 488928;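 active = drop in membrane potential signal beyond 5 SD of the control wells in both duplicate plates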;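 also: TRPC4 counter screen for TRPC6 hits run under conditions tuned for TRPC6 not TRPC4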
TRPC6 inh conf = mouse TRPC6 inhibitor confirmation; shares compounds with TRPC6 inh; HEK293-TRPC6, membrane potential dye, ACh-evoked depolarization; inhibition, % at 10 µM; actives 43% (n = 3,300);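 active = fluorescence ratio falls more than 5 SD below the full-stimulation control mean, in both duplicate runs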;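 also: integrated fluorescence ratio of peak minus minimum over baseline after agonist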
TRPC6 act conf = mouse TRPC6 activator confirmation; shares compounds with TRPC6 inh; AID 488961; activation, % at 10 µM; HEK293-TRPC6 membrane potential dye fluorescence, FDSS; actives 11% (n = 2,800);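 active = ratio signal rise beyond 5 SD above unstimulated control wells' mean, seen in both duplicate runs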;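 also: plate controls were buffer EC0 wells for no effect and acetylcholine ECmax response for full effect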
Active calls of the source: *; i = inactive; . = no result given.

SMILES | TRPC4 inh | TRPC6 activator | TRPC4 agonist | TRPC6 inh | TRPC4 PAM | HEK293 MPD ctr-2 | HEK293 MPD ctr 2-2 | TRPC4/MOR mod | TRPC4 ctr inh 2 | TRPC6 inh conf | TRPC6 act conf | others
N#CC1=C(N)OC2=C(C(=O)CCC2)C1c1cc2c(cc1Cl)OCO2 (centres undefined) | i | i | i | i | i | . | . | . | . | . | .
COC(=O)C1=C(CCc2ccccc2)NC(=O)NC1c1ccc(C#N)cc1 (centres undefined) | i | i | i | i | i | . | . | . | . | . | .
Cn1c(/C=C/c2ccccc2)nc2ccccc21 | i | i | i | -7.9* | i | . | . | . | . | i | i | TRPC4 sel inh 2=23%*;TRPC4 spec=3.3%*;HEK293 MPD ctr 2-1=i;HEK293 MPD ctr-1=-204%*
Cc1cc(N2CCOCC2)nc2ccc(NC(=S)NCCC(C)C)cc12 | i | i | i | i | i | . | . | . | . | . | .
Cc1c(Cl)cnc(NC(=O)COC(=O)Cc2coc3ccc4ccccc4c23)c1Cl | i | i | i | i | i | . | . | . | . | . | .
O=C(COC(=O)c1ccc(Br)cc1)Nc1ccccc1Br | i | i | i | i | i | . | . | . | . | . | .
CC(=O)c1cc2c(cc1NC(=O)c1cnc(C)cn1)OCO2 | i | i | i | -11* | i | . | . | . | . | i | i | TRPC4 sel inh 2=74%*;TRPC4 spec=-28%*;HEK293 MPD ctr 2-1=i;HEK293 MPD ctr-1=-412%*
Cc1onc(-c2c(Cl)cccc2Cl)c1C(=O)NCCc1ccncc1 | i | i | i | i | i | . | . | . | . | . | .
O=C(CSc1nnc(CNC(=O)c2ccccc2F)o1)NC1CCCC1 | i | i | i | i | i | . | . | . | . | . | .
COc1ccc(-c2cn3cccc(C)c3n2)cc1F | i | i | i | -8* | i | . | . | . | . | i | i | TRPC4 sel inh 2=i;TRPC4 spec=i;HEK293 MPD ctr 2-1=4.5%*;HEK293 MPD ctr-1=-198%*
O=C(OCCN1CCCCC1)C1(c2ccccc2)CCCC1 | i | i | i | -7.4* | i | . | . | . | . | 83%* | . | TRPC4 sel inh 2=i;TRPC4 spec=19%*;HEK293 MPD ctr 2-1=21%*;HEK293 MPD ctr-1=16%*
O=C1CCC(c2ccccc2)(C2CCN(Cc3ccccc3)CC2)C(=O)N1 (centres undefined) | i | i | i | -6.3* | i | 96%* | 84%* | 20%* | 35%* | 74%* | .
CCOC(=O)c1nnn(-c2nc(OC)nc(N3CCCC3)n2)c1-c1ccccc1 | i | i | i | i | i | . | . | . | . | . | .
O=C1c2ccccc2C(=O)N1CCCc1nc(-c2ccccn2)no1 | i | i | i | -5* | i | i | i | i | i | i | i
O=S(=O)(Nc1nc2ccccc2[nH]1)c1ccc(Cl)cc1 | i | i | i | -8.7* | i | . | . | . | . | 52%* | i | TRPC4 sel inh 2=i;TRPC4 spec=i;HEK293 MPD ctr 2-1=i;HEK293 MPD ctr-1=i
O=C(NCc1ccccc1)C12CN(Cc3ccccc3)CC1C(c1cccc([N+](=O)[O-])c1)=NO2 (centres undefined) | i | i | i | i | i | . | . | . | . | . | .
Cc1cc(C)cc(N=Cc2[nH]c3ccc(Br)c(Cl)c3c2O)c1 | i | 36* | i | i | 11* | i | i | i | i | i | i
CC[n+]1cccc(-c2nc3ccccc3s2)c1 | i | i | i | -5.5* | i | -162%* | i | -26%* | i | i | i
CC(C)OC(=O)c1cccnc1SCc1cc(=O)n2ccccc2n1 | i | i | i | -6* | i | i | i | i | i | i | .
CC(=O)Nc1ccc(S(=O)(=O)NC2=C(N3CCN(Cc4ccccc4)CC3)C(=O)c3ccccc3C2=O)cc1 | -6* | i | i | -6.6* | i | -224%* | i | -34%* | 90%* | 68%* | i
CCC(=O)c1ccc(OCC(=O)Nc2cc(S(=O)(=O)N3CCCCC3)ccc2N2CCN(CC)CC2)cc1 | i | i | i | i | i | . | . | . | . | . | .
Nc1nc(Nc2cccc(F)c2)nc2ccccc12 | i | i | i | -13* | i | . | . | . | . | 90%* | i | TRPC4 sel inh 2=22%*;TRPC4 spec=-33%*;HEK293 MPD ctr 2-1=-37%*;HEK293 MPD ctr-1=-493%*
O=C(NC(Nc1ncc(S(=O)(=O)c2ccc([N+](=O)[O-])cc2)s1)(C(F)(F)F)C(F)(F)F)c1ccc(Cl)cc1 | i | i | i | -8.2* | i | . | . | . | . | 68%* | i | TRPC4 sel inh 2=65%*;TRPC4 spec=9.8%*;HEK293 MPD ctr 2-1=i;HEK293 MPD ctr-1=5.0%*
COC(=O)c1ccc(Cl)cc1N(Cc1c(F)cccc1Cl)S(C)(=O)=O | i | i | 65* | -5.3* | i | 303%* | 113%* | 44%* | 38%* | i | .
CN(C)CCOC(=O)C1(c2ccccc2)CCCC1 | i | i | i | -9.6* | i | . | . | . | . | i | . | TRPC4 sel inh 2=i;TRPC4 spec=2.4%*;HEK293 MPD ctr 2-1=19%*;HEK293 MPD ctr-1=5.8%*
Oc1c(C2=NCCNC(C(F)(F)F)=C2)ccc2ccccc12 | i | i | i | -5* | i | -96%* | i | -22%* | 47%* | i | i

Source: PubChem
